The term inhibition denotes the drop in the measured response relative to a control, in per cent. Usually pIC50 stands for −log10 of the IC50, conventionally taken in molar units.

Test [1] relates to RAW264.7. Put plainly: Antiinflammatory activity in mouse RAW264.7 cells assessed as inhibition of Kdo2 lipid-A-stimulated arachidonic acid release at 25 uM for 1 hr. The test is classed as functional. Conditions: for inhibition at 25 µM: RAW264.7, 1 h. An outline of the steps: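 RAW 264.7 macrophages plated at 2 × 10^6 cells per well and left to adhere overnight. Preincubated 30 min with 25 μM inhibitor, then stimulated with Kdo2-Lipid A. Supernatants collected 1 h later. AA extracted and measured by HPLC-MS, normalized to pmol AA per million cells via DNA quantitation.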

In test [2] the test system is RAW264.7. The experiment in a line: Antiinflammatory activity in mouse RAW264.7 cells assessed as inhibition of Kdo2 lipid-A-stimulated arachidonic acid release after 1 hr. Format: functional, cell-based. To be noted: RAW264.7, 1 h. Put shortly: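 RAW 264.7 macrophages grown in DMEM with 10% FBS, 2 mM glutamine, penicillin/streptomycin and non-essential amino acids at 37 °C, 5% CO2. Plated at 2 × 10^6 cells per well, adhered overnight. Inhibitor added 30 min before Kdo2-Lipid A, supernatants taken 1 h after stimulation. AA extracted and quantitated by HPLC-MS, normalized to pmol per million cells by DNA quantitation. IC50 = concentration giving half of the maximal inhibition seen.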

Test [3] has as its target T1, Cytosolic phospholipase A2 (Homo sapiens) (UniProt P47712).
T1 sequence (whole entry): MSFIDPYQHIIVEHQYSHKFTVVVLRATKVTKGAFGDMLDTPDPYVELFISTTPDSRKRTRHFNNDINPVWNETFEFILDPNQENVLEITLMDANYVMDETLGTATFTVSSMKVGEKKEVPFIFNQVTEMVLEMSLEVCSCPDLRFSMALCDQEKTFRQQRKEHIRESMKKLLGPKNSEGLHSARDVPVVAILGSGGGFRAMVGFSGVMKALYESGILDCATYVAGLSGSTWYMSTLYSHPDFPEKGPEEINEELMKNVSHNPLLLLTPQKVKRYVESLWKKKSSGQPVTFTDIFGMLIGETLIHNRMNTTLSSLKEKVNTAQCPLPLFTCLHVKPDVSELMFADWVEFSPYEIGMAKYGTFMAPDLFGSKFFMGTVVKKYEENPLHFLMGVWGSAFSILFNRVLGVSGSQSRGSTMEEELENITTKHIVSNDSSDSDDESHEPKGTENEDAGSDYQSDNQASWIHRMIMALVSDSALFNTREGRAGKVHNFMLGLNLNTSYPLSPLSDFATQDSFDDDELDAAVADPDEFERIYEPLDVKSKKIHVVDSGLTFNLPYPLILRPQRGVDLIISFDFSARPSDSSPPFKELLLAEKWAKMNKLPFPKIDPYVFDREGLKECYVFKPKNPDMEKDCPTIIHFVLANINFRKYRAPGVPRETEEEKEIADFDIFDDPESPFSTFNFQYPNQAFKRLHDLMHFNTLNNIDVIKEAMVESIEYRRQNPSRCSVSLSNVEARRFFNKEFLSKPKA
Put plainly: Inhibition of human group-4A cPLA2 at 0.091 mole fraction by mixed micellar assay. Put shortly:
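Modified Dole assay, single point at 0.091 mole fraction inhibitor. Mixed micelles: 400 μM Triton X-100, 97 μM PAPC, 1.8 μM 14C-PAPC, 3 μM PIP2. Buffer: 100 mM HEPES pH 7.5, 90 μM CaCl2, 2 mM DTT, 0.1 mg/ml BSA. Percent inhibition reported.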

In test [4] the target is T2, 85/88 kDa calcium-independent phospholipase A2 (Homo sapiens) (UniProt O60733).
T2 sequence (whole entry): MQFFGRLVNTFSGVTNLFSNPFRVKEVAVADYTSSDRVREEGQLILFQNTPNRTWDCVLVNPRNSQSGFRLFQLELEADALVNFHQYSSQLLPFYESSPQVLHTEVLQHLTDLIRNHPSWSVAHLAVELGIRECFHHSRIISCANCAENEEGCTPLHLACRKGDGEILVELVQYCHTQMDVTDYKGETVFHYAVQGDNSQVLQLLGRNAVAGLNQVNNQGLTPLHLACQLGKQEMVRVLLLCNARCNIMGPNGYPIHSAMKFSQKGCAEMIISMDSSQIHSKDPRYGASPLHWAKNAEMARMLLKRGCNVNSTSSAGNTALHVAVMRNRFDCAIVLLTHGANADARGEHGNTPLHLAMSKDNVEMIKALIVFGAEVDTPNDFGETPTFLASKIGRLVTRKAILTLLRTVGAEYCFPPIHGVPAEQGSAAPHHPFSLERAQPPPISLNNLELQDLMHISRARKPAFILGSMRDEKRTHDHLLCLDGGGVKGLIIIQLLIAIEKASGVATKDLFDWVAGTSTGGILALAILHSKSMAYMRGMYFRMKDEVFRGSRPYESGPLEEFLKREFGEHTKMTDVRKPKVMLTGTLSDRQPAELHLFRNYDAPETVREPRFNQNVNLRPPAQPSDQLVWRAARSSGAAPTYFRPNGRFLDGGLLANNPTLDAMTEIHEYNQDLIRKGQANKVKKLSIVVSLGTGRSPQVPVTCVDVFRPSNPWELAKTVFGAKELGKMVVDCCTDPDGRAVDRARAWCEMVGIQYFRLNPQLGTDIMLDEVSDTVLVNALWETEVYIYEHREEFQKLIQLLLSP
Put plainly: Inhibition of human group-6A iPLA2 at 0.091 mole fraction by mixed micellar assay. Put shortly:
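Modified Dole assay, percent inhibition at 0.091 mole fraction inhibitor. Micelles were either 400 μM Triton X-100, 99 μM DPPC, 1.5 μM 14C-DPPC in 200 mM HEPES pH 7.0, 1 mM ATP, 2 mM DTT, 0.1 mg/ml BSA, or 400 μM Triton X-100, 98.3 μM PAPC, 1.7 μM 14C-PAPC in 100 mM HEPES pH 7.5, 2 mM ATP, 4 mM DTT.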

Test [5] has as its target T3, Phospholipase A2 group V (Homo sapiens) (UniProt P39877).
T3 sequence (whole entry): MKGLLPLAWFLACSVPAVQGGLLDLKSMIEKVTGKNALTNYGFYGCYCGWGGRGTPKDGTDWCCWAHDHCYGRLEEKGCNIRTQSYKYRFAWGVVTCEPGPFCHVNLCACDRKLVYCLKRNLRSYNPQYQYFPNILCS
The experiment in a line: Inhibition of human group-5 sPLA2 at 0.091 mole fraction by mixed micellar assay. An outline of the steps:
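Radiometric modified Dole assay screening at 0.091 mole fraction inhibitor, giving percent inhibition. Mixed micelles of 400 μM Triton X-100, 99 μM DPPC and 1.5 μM 14C-DPPC in 50 mM Tris pH 8.0 with 5 mM CaCl2.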

pIC50: −log10 of the molar value. A value given as a limit tells only on which side of the number the result lay.

For `CCCCCCCCCCCCCCC(=O)C(=O)NCC(=O)OC`, in the test with RAW264.7 [1], the inhibition at 25 µM worked out at 68%.
As for `CCCCCCCCCCC(=O)C(=O)N[C@@H](CCCC)CCC(=O)O`, in the test on RAW264.7 [2], the pIC50 was 5.00. Besides, the inhibition at 25 µM with RAW264.7 [1] amounted to 62%.
Regarding `CCCCCCCCCCC(=O)C(=O)N[C@@H](CCC(=O)OC)COC(=O)NCCCCCCCC`, the Activity entry in the test on RAW264.7 [1] was “Toxic”.
As for `CCCCCCCCCCCCCCC(=O)C(=O)NCCCCC(=O)OC(C)(C)C`, the inhibition at 25 µM in the test on RAW264.7 [1] turned out to be 59%.
Still for that read-out and setting: as for `CCCCCCCCCCCCCCC(=O)C(=O)N[C@H](/C=C/C=C/C(=O)O)CCCC`, the figure is 74%.
As for `CCCCCCCCCCCCCCC(=O)C(=O)N[C@H](C(=O)NCC(=O)OC(C)(C)C)C(C)C`, the inhibition was over 90% in test [3], over 90% in test [4] and 78% in test [5]. In addition, the inhibition at 25 µM in the test with RAW264.7 [1] was 30%.
For `CCCCCCCCCCCCCCC(=O)C(=O)N[C@@H](CCCC)COCC(=O)O`, the inhibition in test [3] is over 90%; in test [4], under 25%; in test [5], under 25%. Moreover, the pIC50 in the test with RAW264.7 [2] is 5.70.
On to `CCCCCCCCCCCCCCC(=O)C(=O)N[C@@H](CCCC)COCC(=O)OC(C)(C)C`, for which the inhibition in test [3] is 44%; in test [4], 81%; in test [5] it was 57%.
Turning to `CCCCCCCCCCCCCCC(=O)C(=O)N[C@H](CCC(=O)O)CC(C)C`, the pIC50 in the test with RAW264.7 [2] is 4.60. In addition, the inhibition at 25 µM in the test on RAW264.7 [1] was 6%.
Consider `CCCCCCCCCCCCCCC(=O)C(=O)N[C@@H](CCCC)CCC(=O)O`, for which the pIC50 with RAW264.7 [2] was 4.60. In addition, the inhibition at 25 µM in the test with RAW264.7 [1] came to 30%.
Consider `CCCCCCCCCCCCCCC(=O)C(=O)NCCC(=O)OC(C)(C)C`, for which the Activity result in the test with RAW264.7 [1] is “Toxic”.
For the compound `CCCCCCCCCCCCCCC(=O)C(=O)N[C@H](/C=C/C(=O)O)CCCC`, the pIC50 in the test on RAW264.7 [2] was 4.60. Besides, in the test with RAW264.7 [1], the inhibition at 25 µM came out at 16%.
As for `CCCCCCCCCCCCCCC(=O)C(=O)N[C@@H](CCCC)CCC(=O)OC`, the Activity result with RAW264.7 [1] was “Toxic”.
Regarding `CCCCCCCCCCCCCCC(=O)C(=O)N[C@H](/C=C/C(=O)OCC)CCCC`, in the test with RAW264.7 [1], the inhibition at 25 µM came out at 11%.
For `CCCCCCCCCCCCCCC(=O)C(=O)N[C@@H](CCCC)C(=O)NCC(=O)O`, the inhibition in test [3] is over 90%; in test [4] it was under 25%; in test [5] it was under 25%.
Regarding `CCCCCCCCCCCCCCC(=O)C(=O)N[C@@H](CCCC)CCCC(=O)O`, in the test on RAW264.7 [2], the pIC50 is 5.15. In the test on RAW264.7 [1], the inhibition at 25 µM is 30%.
Consider `CCCCCCCCCCCCCCC(=O)C(=O)NCCCC(=O)N(C)S(=O)(=O)c1ccc(C)cc1`, for which the Activity result in the test with RAW264.7 [1] is “Toxic”.
`CCCCCCCCCCCCCCC(=O)C(=O)N[C@@H](CCCC)C(=O)NCC(=O)OCC`: the inhibition in test [3] was 73%; in test [4], over 90%; in test [5], 63%.
Take `CCCCCCCCCCCCCCC(=O)C(=O)N[C@H](/C=C/C(=O)OC)CCCC`: in the test with RAW264.7 [1], the Activity result is “Toxic”.
Take `CCCCCCCCCCCCCCC(=O)C(=O)N[C@H](C(=O)NCC(=O)O)C(C)C`: the inhibition in test [3] is over 90%; in test [4], under 25%; in test [5] it was under 25%.
For `CCCCCCCCCCCCCCC(=O)C(=O)NCCCC(=O)COCC`, the inhibition in test [3] and in test [4] was over 90% in each case.
Take `CCCCCCCCCCC(=O)C(=O)N[C@@H](CCCC)C(=O)O`: the inhibition at 25 µM in the test on RAW264.7 [1] amounted to 79%.
In the case of `CCCCCCCCCCCCCCC(=O)C(=O)NCCCC(=O)O`, the pIC50 with RAW264.7 [2] is 4.60. Further, in the test with RAW264.7 [1], the inhibition at 25 µM was 27%.
As to `CCCCCCCCCCCCCC(=O)C(=O)N[C@@H](CCCC)CCCCC(=O)O`, the Activity result with RAW264.7 [1] is “Toxic”.
For `CCCCCCCCCCCCCCC(=O)C(=O)N[C@@H](CCCC)C(=O)NCC(=O)OC`, the inhibition in test [3] is over 90%; in test [4], over 90%; in test [5] it was 65%.
In the case of `CCCCCCCCCCCCCCC(=O)C(=O)NCCCC(=O)OCC`, the Activity entry with RAW264.7 [1] is “Toxic”.
With `CCCCCCCCCCCCCCC(=O)C(=O)N[C@@H](CCCC)COCC(=O)OCC`, the inhibition in test [3] is 52%; in test [4] it was over 90%; in test [5], 81%.
Take `CCCCCCCCCCCCCCC(=O)C(=O)N[C@H](C(=O)NCC(=O)OC)C(C)C`: the inhibition in test [3] is 25%; in test [4] it was under 25%; in test [5] it was under 25%.
As for `CCCCCCCCCCCCCCC(=O)C(=O)NCCCC(=O)CO`, the inhibition is over 90% in test [3] and under 25% in test [4].
For the compound `CCCCCCCCCCCCCCC(=O)C(=O)N[C@@H](CCCC)C(=O)NCC(=O)OC(C)(C)C`, the inhibition in test [3] was 72%; in test [4], over 90%; in test [5] it was 59%.
`CCCCCCCCCCCCCCC(=O)C(=O)N[C@@H](C)CCC(=O)OC(C)(C)C`: in the test on RAW264.7 [1], the Activity result is “Toxic”.

The values are drawn from ChEMBL document CHEMBL1154042, “2-Oxoamide inhibitors of phospholipase A2 activity and cellular arachidonate release based on dipeptides and pseudodipeptides” (Bioorg Med Chem, 2009).
